Assay outcomes deposited in PubChem BioAssay by Johns Hopkins Ion Channel Center.
MrgX1 antagonist: antagonists of human MrgX1 receptor, primary screen, HEK293 cells, Fluo-4 calcium flux; Mas-related G-protein coupled receptor member X1 (Homo sapiens), Q96LB2; BAM8-22 antagonism; stronger effect = lower value; B-score at 10 µM; 310,000 tested, 1.3% active;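 active means calcium-response B-score plate-corrected more than 3 library SD below zero, starting fluorescence within 5 deviations, no agonist response on first addition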;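 further: peak minus trough fluorescence over baseline after final BAM8-22 challenge near maximal dose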
Target sequence (Q96LB2 whole entry, looked up): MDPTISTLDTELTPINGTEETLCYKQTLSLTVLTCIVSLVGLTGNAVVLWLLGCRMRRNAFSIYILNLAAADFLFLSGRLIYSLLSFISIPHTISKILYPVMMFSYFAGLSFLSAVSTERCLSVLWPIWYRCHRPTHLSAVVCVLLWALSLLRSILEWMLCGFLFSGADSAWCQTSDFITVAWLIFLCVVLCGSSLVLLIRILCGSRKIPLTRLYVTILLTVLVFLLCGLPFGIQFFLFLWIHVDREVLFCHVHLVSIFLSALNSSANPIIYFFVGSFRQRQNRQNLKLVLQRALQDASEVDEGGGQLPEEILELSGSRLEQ
RGS4 pot: RGS4 potentiators or activators, primary screen, cell-based, HEK293 M3R inducible RGS4, calcium flux; carbachol calcium flux Fluo4; stronger effect = lower value; 310,000 tested, 0.92% active; B-score at 10 µM;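 active means B-score of the integrated calcium signal more than 4 SD below the library mean, with starting fluorescence not abnormally high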;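 further: negative B-score means reduced calcium response which marks RGS4 activation or potentiation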
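test system = M3R-expressing HEK293 line, RGS4 induced by doxycycline | probe or stimulus = carbachol at ECmax as muscarinic agonist stimulus | timing = dye loading 30 min 37 °C, buffer rest 30 min RT | signal = calcium dye Fluo4 fluorescence | evaluation = B score from integrated fluorescence ratio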
MrgX1 allo act: positive allosteric modulators of MrgX1, primary screen, HEK293 cells, Fluo-4 calcium flux; 310,000 tested, 0.63% active; B-score at 10 µM; FDSS; stronger effect = higher value; Mas-related G-protein coupled receptor member X1 (Homo sapiens), Q96LB2;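 active means plate-corrected calcium response at least 3 library SD above typical, normal starting fluorescence, not activating the receptor alone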;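 further: compound read alongside a low EC10 to EC30 dose of BAM8-22 agonist; peak minus trough fluorescence over baseline measured at the second addition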
RGS4 inh: RGS4 inhibitors, primary screen, cell-based, HEK293 M3R inducible RGS4, calcium flux | Regulator of G-protein signaling 4 (Homo sapiens), P49798 | B-score at 10 µM | AID 463165, 2010 | 310,000 tested, 0.45% active | Fluo-4 calcium flux; stronger effect = higher value; triggered by carbachol at its EC20;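 active means B-score, a plate-corrected calcium signal, over three deviations above library mean, with baseline fluorescence within five deviations of library mean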;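 further: RGS4 expression induced by doxycycline in cells with stable M3 receptor; B-score is computed from the integrated fluorescence ratio over baseline after carbachol; higher B-score means a larger calcium signal and so more RGS4 inhibition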
Target sequence (P49798 whole entry, looked up): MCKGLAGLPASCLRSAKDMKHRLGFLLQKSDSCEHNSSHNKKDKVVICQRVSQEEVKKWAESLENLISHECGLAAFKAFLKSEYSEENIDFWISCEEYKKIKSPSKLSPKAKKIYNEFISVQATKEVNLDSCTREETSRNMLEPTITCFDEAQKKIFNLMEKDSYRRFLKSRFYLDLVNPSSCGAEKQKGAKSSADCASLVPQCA
MrgX1 agonist: agonists of human MrgX1 receptor, primary screen, HEK293 cells, Fluo-4 calcium flux; B-score at 10 µM; 310,000 tested, 0.44% active; Mas-related G-protein coupled receptor member X1 (Homo sapiens), Q96LB2; Fluo-4 calcium fluorescence, agonist mode; stronger effect = higher value;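 active means calcium response B-score plate-corrected fluorescence ratio at least 3 library SD, with starting fluorescence B-score inside 5 SD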
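Material: MrgX1-expressing HEK293 cells; input: 15,000 cells per well; doses: test compound given as first of three sequential additions; schedule: overnight plating before 1 h dye loading; technique: Fluo-4 NW calcium-flux fluorescence, kinetic read; evaluation: baseline-normalised fluorescence change ratio, B-scored; control set: plate-wise positive and negative controls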
Large screens that a line does not name were inactive. Compounds with a hit are over-represented: about 3.5% of the library has one in this group of screens.

CC1(C)O[C@@H]1COc1c2ccoc2cc2oc(=O)ccc12	none
CCOC(=O)c1sc(=S)n(-c2ccccc2Cl)c1C	RGS4 pot -9.3
c1ccc(C(c2ccccc2)N2CCN(c3nc4ccccc4n4cnnc34)CC2)cc1	RGS4 pot -7.2
CN1CCN(CCC=C2c3ccccc3Sc3ccc(S(=O)(=O)N(C)C)cc32)CC1	none (no result: RGS4 pot, RGS4 inh)
O=C(c1cnc2n(c1=O)CCS2)N1CCc2ccccc21	none
CCCCCc1ccc(OCCCC[n+]2cccc(C)c2)c(CCCCC)c1	RGS4 pot -8.7
COc1cc2ccccc2cc1C(=O)N(CCN(C)C)c1nc2c(OC)ccc(OC)c2s1	MrgX1 allo act 8.8
Cn1c(C(=O)N2CCN(c3ccccc3)CC2)cc2cc(Cl)ccc21	none
CC(C)CC1Nc2ncnc(N3CCCCC3)c2N(Cc2ccc(Br)cc2)C1=O (stereo unspecified)	none
O=C(OCC(=O)N(Cc1ccccc1)Cc1ccccc1)c1ccccc1NCCO	RGS4 pot -9.3
COc1cc(/C=C/C(=O)c2ccc3c(c2)OCCO3)cc(Br)c1OCC(=O)N(C)C	MrgX1 antagonist -5.6
O=C(Cn1cnc2c(nnn2Cc2ccc(F)cc2)c1=O)NCc1ccc(F)cc1	none
Cc1ccc(C2C(C#N)=C(N)Oc3n[nH]c(-c4ccccc4)c32)o1 (stereo unspecified)	MrgX1 agonist 50
C/C(=N/NS(=O)(=O)c1ccc(C)cc1C)c1c[nH]c2ccccc12	none
CC1(C)CC(=O)C=C(C(=O)N2CCCC(C(=O)c3cccc(Cl)c3)C2)O1 (stereo unspecified)	none
CCOC(=O)c1ccc(NC(=O)/C=C/c2cccs2)cc1	none
Cc1cc(C)c(NC(=S)N(CCCN2CCOCC2)Cc2cccnc2)c(C)c1	none
Cc1cc(N2CCN(C)CC2)nc2ccc(NC(=O)c3ccc(Br)o3)cc12	none
COc1ccc(CNC(=O)c2noc(C)c2[N+](=O)[O-])cc1	none
CC(C)c1onc(C(=O)N(C)C2CCCCC2)c1[N+](=O)[O-]	none
CC(C)c1ccc(/C=C/C(=O)NCc2ccc(S(N)(=O)=O)cc2)cc1	MrgX1 antagonist -6.8
CCCOc1cccc(-c2cc(C(=O)N/N=C/c3ccccn3)c3ccccc3n2)c1	RGS4 pot -9.1
C/C(Cn1cnc([N+](=O)[O-])n1)=N\NC(=O)c1ccc(O)cc1O	none
CC(C)Oc1ccc(C(=O)NC2(C(F)(F)F)NC(=O)N(CCCc3ccccc3)C2=O)cc1 (stereo unspecified)	RGS4 pot -7.1
CCn1c(COc2ccc(C(C)C)cc2)nnc1SCC(=O)Nc1nccs1	MrgX1 antagonist -7.6
Cc1ccc(S(=O)(=O)c2cc3c(=O)n4ccccc4nc3n(CCc3ccccc3)c2=N)cc1	RGS4 pot -7.16
O=C(NC(=S)Nc1ccccc1Cl)c1ccco1	none
COc1ccc(C(c2nnnn2Cc2ccccc2)N2CCN(c3ccccc3)CC2)cc1 (stereo unspecified)	none
O=C(/C(=C/c1cccnc1)n1ccnc1)c1ccc(Cl)cc1Cl	MrgX1 agonist 33
CC[n+]1ccccc1/C=C1\Sc2ccc(C)cc2N1C	MrgX1 antagonist -8.4
O=C(O)COc1ccc(/C=C/c2nc3ccc([N+](=O)[O-])cc3s2)cc1	MrgX1 antagonist -4.8
Cc1c(O)ccc(/C=N/Nc2nc(-c3cccnc3)nc3ccccc23)c1O	RGS4 pot -8.06
C[n+]1c2n(c3ccccc31)N=C(c1ccc(-c3ccccc3)cc1)CS2	MrgX1 antagonist -6.5
O=C(C[n+]1ccccc1)Nc1ccc(Oc2ccccc2)cc1	RGS4 pot -7.6
CN1CCN(CCC(=O)N2c3ccccc3Sc3ccc(C(F)(F)F)cc32)CC1	MrgX1 antagonist -8.2
O=C(NCc1nnc(SCC(=O)N2CCCC2)o1)c1c(F)cccc1F	none
CCn1c(Cc2cccs2)nnc1SCC(=O)Nc1ccc(OC)c(OC)c1	MrgX1 antagonist -4.7
N#CC1=C(N)OC2=C(CC/C2=C\c2ccccc2Cl)C1c1ccccc1Cl (stereo unspecified)	MrgX1 antagonist -12
O=C(CN1C(=O)c2ccccc2C1=O)Oc1ccc(Cl)cc1	none
O=S(=O)(c1ccc(Br)cc1)N1CCCN(Cc2ccccc2F)CC1	RGS4 pot -7.4
Cn1c(Cn2nnc3ccccc32)nnc1SCC(=O)Nc1nccs1	none
Cc1ccc(S(=O)(=O)c2cc3c(=O)n4ccccc4nc3n(Cc3ccco3)c2=N)cc1C	MrgX1 agonist 30.7
Cc1nnc(SCc2cc(=O)[nH]c(/N=C(\N)Nc3ccccc3Sc3ccccc3)n2)s1	RGS4 pot -7.4
CCCCC1(C)OC(=O)C(=Cc2ccc(N(C)C)cc2)C(=O)O1 (stereo unspecified)	MrgX1 agonist 29.4
CC(C)n1nc(C(=O)Nc2nc3ccccc3[nH]2)c2ccccc2c1=O	RGS4 pot -9.5
CCC(C(=O)O)N1C(=O)C2CCCCC2C1=O (stereo unspecified)	none
COc1ccc(C)cc1Nc1n[n+](-c2ccccc2)c(-c2cc([N+](=O)[O-])cc(OC)c2O)s1	MrgX1 antagonist -6
CCOc1ccc(N=C2C(=O)N(CN3CCOCC3)c3ccccc32)cc1	MrgX1 agonist 33
CCN(CC)CC(=O)N1c2ccccc2Sc2ccc(Cl)cc21	RGS4 pot -9.75
Clc1ccc(CSc2nnc(-c3sccc3-n3cccc3)o2)cc1	MrgX1 antagonist -4.8
O=C(CCl)N(c1ccccc1)c1c[nH]c2ccccc12	none
CC1=NN(c2ccc([N+](=O)[O-])cc2)C(=O)/C1=C\N(C)C	none
CC(=O)Nc1ccc(S(=O)(=O)Nc2nc3ccccc3nc2Nc2ccc3ccccc3c2)cc1	none
Cc1c([C@@H]2C[C@H]3CN(Cc4cccc(Cl)c4)C(=O)[C@]34CCCN24)cnn1C	none
CNC(=O)c1cc2cc(OC)ccc2oc1=O	none
O=C(CC(Sc1ccc(Br)cc1)C(=O)O)c1ccc(Br)cc1 (stereo unspecified)	RGS4 inh 6.9
CCOc1ccc(C(CC(=O)O)NC(=O)COc2ccccc2)cc1OC (stereo unspecified)	MrgX1 antagonist -5.8
NC(CCCCc1ccccc1)c1cccc2ccccc12 (stereo unspecified)	MrgX1 agonist 61
COc1cnc(-c2ccccn2)nc1Oc1ccccc1Cl	none
